Assay results: ChEMBL document CHEMBL2311508, “A natural product inspired hybrid approach towards the synthesis of novel pentamidine based scaffolds as potential anti-parasitic agents” (Bioorg Med Chem Lett, 2013)
≈ marks a conversion by molar mass, not a printed value. Calls of active or inactive are those of the source. No cut-off for these calls is given here.

Assays:
Leishmania donovani [1] = assay: Antileishmanial activity against amastigote stage of Leishmania donovani infected in mouse J774A.1 cells assessed as intracellular parasite growth inhibition after 72 hrs by luciferase reporter gene assay; type: functional, organism-based; conditions: J774.A1, 72 h
Method in brief: (§1)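 Macrophages seeded at 4 × 10³ cells/100 µL/well in RPMI-1640 with 10% fetal calf serum, 37 °C, CO₂. After 24 h, medium replaced with fresh medium containing stationary-phase promastigotes (4 × 10⁴/100 µL/well), which were phagocytosed and transformed to amastigotes. Compounds added at up to 7 concentrations starting from 40 µM, 72 h at 37 °C. Steady-Glo luciferase read as RLU versus untreated controls; IC50 by logit regression.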

[2] = (§2) Cytotoxicity against human KB cells after 72 hrs by MTT assay; type: cell-based; conditions: KB cells
Method in brief: (§3)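 Mammalian cells exposed to compound dilutions for 72 h; MTT used for detection (modified Mosmann method). CC50 derived by nonlinear regression.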

[3] = (§4) Selectivity index, ratio of CC50 for human KB cells to IC50 for amastigote stage of Leishmania donovani infected in mouse J774A.1 cells; type: functional
Method in brief: (§5)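 SI = CC50 in KB cells (72 h MTT, nonlinear regression) divided by IC50 against intracellular amastigotes (72 h luciferase assay in infected macrophages, logit regression).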

[4] = Cytotoxicity against african green monkey Vero cells after 72 hrs by MTT assay; type: cell-based; conditions: chlorocebus sabaeus; method in brief: as §3
Plasmodium falciparum [5] = assay: Antimalarial activity against chloroquine-sensitive Plasmodium falciparum 3D7 assessed as parasite growth inhibition after 72 hrs by MSF assay; type: functional, organism-based; conditions: 3D7, 72 h
Method in brief: (§6)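 P. falciparum cultures in RPMI-1640-FBS; DMSO stock 5 mg/ml, test dilutions in culture medium; duplicate wells; 1.0% parasitized cell suspension at 0.8% parasitaemia; 37 °C, 5% CO2 in air, 72 h. Lysis buffer with SYBR Green I added, 1 h at 37 °C; fluorescence read at 485/530 nm excitation/emission as RFU. Chloroquine reference. IC50 in ng/mL.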

Plasmodium falciparum [6] = assay: Antimalarial activity against chloroquine-resistant Plasmodium falciparum K1 assessed as parasite growth inhibition after 72 hrs by MSF assay; type: functional, organism-based; conditions: K1, 72 h; method in brief: as §6
[7] = Selectivity index, ratio of CC50 for african green monkey Vero cells to IC50 for chloroquine-sensitive Plasmodium falciparum 3D7; type: functional
KB [8] = assay: as §2; type: cell-based; conditions: kb, 72 h; method in brief: as §3
Leishmania donovani [9] = assay: Antileishmanial activity against amastigote stage of Leishmania donovani infected in mouse J774A.1 cells assessed as intracellular parasite growth inhibition at 40 uM after 72 hrs by luciferase reporter gene assay; type: functional, organism-based; method in brief: as §1
KB [10] = assay: as §4; type: functional; method in brief: as §5

Q: What does the source list for `Cc1cc(N2CCN(c3ccccc3)CC2)nc(Nc2ccc(OCCCCCOc3ccc(Nc4nc(C)cc(N5CCN(c6ccccc6)CC5)n4)cc3)cc2)n1`?
A: IC50 (Leishmania donovani [1]): 1.72 µM; CC50 at 72 h [2]: > 400 µM; Ratio CC50/IC50 [3]: >232; CC50 at 72 h [4]: 100 mg/L (≈ 126 µM); IC50 (Plasmodium falciparum [5]): 0.0592 mg/L (≈ 0.0749 µM); IC50 (Plasmodium falciparum [6]): 0.0531 mg/L (≈ 0.0671 µM); Ratio CC50/IC50 [7]: 1688

Q: With `Cc1cc(NCc2ccc(F)cc2)nc(Nc2ccc(OCCCCCOc3ccc(Nc4nc(C)cc(NCc5ccc(F)cc5)n4)cc3)cc2)n1` as the compound, how does the IC50 (Leishmania donovani [1]) read?
A: The IC50 was 1.41 µM.

Q: And the CC50 at 72 h [2]?
A: Its CC50 at 72 h is 8.68 µM.

Q: And the “Ratio CC50/IC50” value [3]?
A: Its value is 6.16.

Q: And the CC50 at 72 h [4]?
A: Its CC50 at 72 h is 41.4 mg/L (≈ 57.8 µM).

Q: What about the IC50 (Plasmodium falciparum [5]) of the same compound?
A: Its IC50 is 0.0394 mg/L (≈ 0.055 µM).

Q: What about the IC50 (Plasmodium falciparum [6]) of the same compound?
A: Its IC50 is 0.358 mg/L (≈ 0.5 µM).

Q: What about the “Ratio CC50/IC50” value [7] of the same compound?
A: Its value is 1051.51.

Q: With `COc1ccc(C(=O)/C=C/c2ccc(OCCCCCOc3ccc(C=O)cc3)cc2)cc1OC` as the compound, how does the IC50 (Leishmania donovani [1]) read?
A: The IC50 was 28.4 µM.

Q: And the CC50 at 72 h [2]?
A: Its CC50 at 72 h is 13.9 µM.

Q: What about the “Ratio CC50/IC50” value [3] of the same compound?
A: Its value is 0.49.

Q: Which IC50 (Leishmania donovani [1]) does the source give for `Cc1cc(N2CCN(C)CC2)nc(Nc2ccc(OCCCCCOc3ccc(Nc4nc(C)cc(N5CCN(C)CC5)n4)cc3)cc2)n1` here?
A: The IC50 was 0.81 µM.

Q: What about the CC50 at 72 h [2] of the same compound?
A: The CC50 at 72 h was 2.93 µM.

Q: What about the “Ratio CC50/IC50” value [3] of the same compound?
A: Its value is 3.62.

Q: And the CC50 at 72 h [4]?
A: The CC50 at 72 h was 10.8 mg/L (≈ 16.2 µM).

Q: And the IC50 (Plasmodium falciparum [5])?
A: Its IC50 is 0.245 mg/L (≈ 0.367 µM).

Q: And the “Ratio CC50/IC50” value [7]?
A: The value was 43.97.

Q: For “SODIUM ANTIMONY GLUCONATE [listing 1 of 2 here]”, which CC50 (KB [8]) is on record?
A: Its CC50 is 398 mg/L.

Q: With `Cc1cc(NCc2ccccc2)nc(Nc2ccc(OCCCCCOc3ccc(Nc4nc(C)cc(NCc5ccccc5)n4)cc3)cc2)n1` as the compound, how does the IC50 (Leishmania donovani [1]) read?
A: Its IC50 is 1.67 µM.

Q: What about the CC50 at 72 h [2] of the same compound?
A: The CC50 at 72 h was 26 µM.

Q: And the “Ratio CC50/IC50” value [3]?
A: The value was 15.6.

Q: And the CC50 at 72 h [4]?
A: The CC50 at 72 h was 22.1 mg/L (≈ 32.4 µM).

Q: And the IC50 (Plasmodium falciparum [5])?
A: Its IC50 is 0.0514 mg/L (≈ 0.0756 µM).

Q: And the IC50 (Plasmodium falciparum [6])?
A: The IC50 was 0.383 mg/L (≈ 0.562 µM).

Q: What about the “Ratio CC50/IC50” value [7] of the same compound?
A: The value was 429.15.

Q: Which results are given for `Cc1cc(N2CCOCC2)nc(Nc2ccc(OCCCCCOc3ccc(Nc4nc(C)cc(N5CCOCC5)n4)cc3)cc2)n1`?
A: IC50 (Leishmania donovani [1]): 1.18 µM; CC50 at 72 h [2]: 5.51 µM; Ratio CC50/IC50 [3]: 4.67; CC50 at 72 h [4]: 2.06 mg/L (≈ 3.21 µM); IC50 (Plasmodium falciparum [5]): 0.264 mg/L (≈ 0.412 µM); Ratio CC50/IC50 [7]: 7.82

Q: Which “growth inhibition (GI)” value (Leishmania donovani [9]) does the source give for `COc1ccc(C(=O)/C=C/c2ccc(OCCCCCOc3ccc(/C=C/C(=O)c4ccc(OC)c(OC)c4)cc3)cc2)cc1OC` here?
A: Its value is “inactive”.

Q: With `CCN1CCN(c2cc(C)nc(Nc3ccc(OCCCCCOc4ccc(Nc5nc(C)cc(N6CCN(CC)CC6)n5)cc4)cc3)n2)CC1` as the compound, how does the IC50 (Leishmania donovani [1]) read?
A: The IC50 was 0.3 µM.

Q: What about the CC50 at 72 h [2] of the same compound?
A: The CC50 at 72 h was 3.65 µM.

Q: What about the “Ratio CC50/IC50” value [3] of the same compound?
A: Its value is 12.17.

Q: What about the CC50 at 72 h [4] of the same compound?
A: Its CC50 at 72 h is 7.13 mg/L (≈ 10.3 µM).

Q: And the IC50 (Plasmodium falciparum [5])?
A: Its IC50 is 0.0451 mg/L (≈ 0.065 µM).

Q: And the IC50 (Plasmodium falciparum [6])?
A: Its IC50 is 0.0221 mg/L (≈ 0.0318 µM).

Q: What about the “Ratio CC50/IC50” value [7] of the same compound?
A: Its value is 157.9.

Q: With `CCCCCCCCCCCCCCCCOP(=O)([O-])OCC[N+](C)(C)C` [MILTEFOSINE] as the compound, how does the “Ratio CC50/IC50” value [3] read?
A: Its value is 0.25.

Q: Which IC50 (Leishmania donovani [1]) does the source give for `Nc1nc(-c2ccccc2)cc(-c2ccc(OCCCCCOc3ccc(-c4cc(-c5ccccc5)nc(N)n4)cc3)cc2)n1` here?
A: Its IC50 is 0.96 µM.

Q: And the CC50 at 72 h [2]?
A: The CC50 at 72 h was over 400 µM.

Q: And the “Ratio CC50/IC50” value [3]?
A: Its value is over 242.42.

Q: For “SODIUM ANTIMONY GLUCONATE [listing 2 of 2 here]”, which Ratio CC50/IC50 (KB [10]) is on record?
A: The Ratio CC50/IC50 was 5.53.

Q: Which CC50 at 72 h [4] does the source give for `CCN(CC)CCCC(C)Nc1ccnc2cc(Cl)ccc12` (stereo not drawn) [CHLOROQUINE] here?
A: The CC50 at 72 h was 75 mg/L (≈ 234 µM).

Q: Which results are given for `Cc1cc(NC2CC2)nc(Nc2ccc(OCCCCCOc3ccc(Nc4nc(C)cc(NC5CC5)n4)cc3)cc2)n1`?
A: IC50 (Leishmania donovani [1]): 0.42 µM; CC50 at 72 h [2]: 2.68 µM; Ratio CC50/IC50 [3]: 6.38; CC50 at 72 h [4]: 0.56 mg/L (≈ 0.964 µM); IC50 (Plasmodium falciparum [5]): 0.00625 mg/L (≈ 0.0108 µM); IC50 (Plasmodium falciparum [6]): 0.0113 mg/L (≈ 0.0194 µM); Ratio CC50/IC50 [7]: 89.6

Q: With `N=C(N)c1ccc(OCCCCCOc2ccc(C(=N)N)cc2)cc1` [PENTAMIDINE] as the compound, how does the IC50 (Leishmania donovani [1]) read?
A: Its IC50 is 20.4 µM.

Q: And the CC50 at 72 h [2]?
A: The CC50 at 72 h was 52.7 µM.

Q: And the “Ratio CC50/IC50” value [3]?
A: The value was 2.58.

Q: What does the source list for `Cc1cc(NC2CCCC2)nc(Nc2ccc(OCCCCCOc3ccc(Nc4nc(C)cc(NC5CCCC5)n4)cc3)cc2)n1`?
A: IC50 (Leishmania donovani [1]): 1.53 µM; CC50 at 72 h [2]: 1.69 µM; Ratio CC50/IC50 [3]: 1.11; CC50 at 72 h [4]: 18.1 mg/L (≈ 28.4 µM); IC50 (Plasmodium falciparum [5]): 0.313 mg/L (≈ 0.492 µM); Ratio CC50/IC50 [7]: 57.71

Q: Which results are given for `COc1ccc(CNc2cc(C)nc(Nc3ccc(OCCCCCOc4ccc(Nc5nc(C)cc(NCc6ccc(OC)cc6)n5)cc4)cc3)n2)cc1`?
A: IC50 (Leishmania donovani [1]): 0.57 µM; CC50 at 72 h [2]: 2.11 µM; Ratio CC50/IC50 [3]: 3.7; CC50 at 72 h [4]: 3.37 mg/L (≈ 4.55 µM); IC50 (Plasmodium falciparum [5]): 0.0117 mg/L (≈ 0.0158 µM); IC50 (Plasmodium falciparum [6]): 0.0236 mg/L (≈ 0.0319 µM); Ratio CC50/IC50 [7]: 288.28

Q: For `O=Cc1ccc(OCCCCCOc2ccc(/C=C/C(=O)c3ccc(Br)cc3)cc2)cc1`, which “growth inhibition (GI)” value (Leishmania donovani [9]) is on record?
A: The value was “inactive”.

Q: Which IC50 (Leishmania donovani [1]) does the source give for `O=C(/C=C/c1ccc(OCCCCCOc2ccc(/C=C/C(=O)c3ccccc3)cc2)cc1)c1ccccc1` here?
A: The IC50 was 1.65 µM.

Q: And the CC50 at 72 h [2]?
A: The CC50 at 72 h was over 400 µM.

Q: What about the “Ratio CC50/IC50” value [3] of the same compound?
A: Its value is over 242.42.
